Source: PubChem BioAssay
The source made the active and inactive calls.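 How the source made its calls, unless noted: active means fluorescence slope after compound addition differing from the mean of all tested samples at 99.7% confidence, mostly higher but some lower; inactive means the rest.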

Experiments:
[1] = inhibitors of TNFa-induced NFkB p65 translocation, primary screen, imaging, HUVEC, MLSMR starter and 10KST1 sets (AID 438;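 active means inhibition above 20% together with a positive visual image hit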;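 further: compound added about 3h40 before a 20 min TNFalpha stimulation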;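 on inhibition: signal is the nuclear over cytoplasmic p65 intensity ratio per well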); conditions: HUVEC TNFa-induced p65 nuclear translocation; cell count: measured here: nuclei count (cytotoxicity indicator), at 2.08 µM; inhibition: at 2 µM, stronger effect = higher value, 0% TNFa-plus-vehicle, 100% no-TNFa wells
[2] = inhibitors of E-selectin induction by TNFa, primary screen, imaging, HUVEC, immunofluorescence, MLSMR starter and 10KST1 sets (AID 487;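 active means visually confirmed hit in the image check and inhibition above 20%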;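 on inhibition: signal is fraction of cell area covered by stained E-selectin grains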;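 on nuclei count: 100% = median nuclei count of all wells on the same plate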); conditions: HUVEC TNFalpha-induced E-selectin immunofluorescence imaging, at 2 µM; inhibition: stronger effect = higher value; nuclei count: measured here: cell number, toxicity
[3] = DUSP6 inhibitors restoring Erk phosphorylation by chemical complementation, primary imaging in DUSP6-transfected HeLa (AID 609;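 active means compounds giving at least 50% inhibition in the cell-based MKP-3 phosphatase rescue imaging test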;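 on inhibition: phospho-Erk level distribution per well compared with pooled transfected vehicle control wells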); conditions: HeLa MKP-3 transfected, phospho-Erk imaging KS statistic, at 10 µM, cells stimulated with TPA for 15 min
[4] = target: Dual specificity protein phosphatase 6 (Homo sapiens) (UniProt Q16828); assay: as above; conditions: HeLa MKP-3 transfected, phospho-Erk imaging KS statistic; at 10 µM; stronger effect = higher value; cells stimulated with TPA for 15 min
Sequence of Dual specificity protein phosphatase 6 (Homo sapiens) (Q16828 whole entry, looked up): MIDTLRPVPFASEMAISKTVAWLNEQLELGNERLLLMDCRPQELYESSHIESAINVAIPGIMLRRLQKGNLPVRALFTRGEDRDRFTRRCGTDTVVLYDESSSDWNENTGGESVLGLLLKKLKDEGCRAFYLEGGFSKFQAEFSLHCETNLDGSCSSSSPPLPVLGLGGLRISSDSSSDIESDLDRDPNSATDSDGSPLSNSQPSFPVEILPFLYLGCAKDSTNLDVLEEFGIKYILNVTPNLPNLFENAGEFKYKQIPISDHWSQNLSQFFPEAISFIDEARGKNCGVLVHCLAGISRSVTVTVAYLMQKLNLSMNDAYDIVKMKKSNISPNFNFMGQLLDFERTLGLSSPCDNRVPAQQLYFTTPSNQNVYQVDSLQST

[5] = target: Voltage-gated potassium channel subunit beta-2 (Rattus norvegicus) (UniProt P62483); assay: KvBeta enzyme negative modulators, primary screen, biochemical, NADPH fluorescence (AID 622;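 active means fluorescence slope higher than the sample average by over 3 SD, cut at about -0.22 in these data, passing the limit was not always enough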;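 further: slope of raw intensity against log time taken from 70 to 1610 s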); conditions: recombinant KvBeta, 4-cyanobenzaldehyde reduction, at 10 µM, stronger effect = higher value
Sequence of Voltage-gated potassium channel subunit beta-2 (Rattus norvegicus) (P62483 whole entry, looked up): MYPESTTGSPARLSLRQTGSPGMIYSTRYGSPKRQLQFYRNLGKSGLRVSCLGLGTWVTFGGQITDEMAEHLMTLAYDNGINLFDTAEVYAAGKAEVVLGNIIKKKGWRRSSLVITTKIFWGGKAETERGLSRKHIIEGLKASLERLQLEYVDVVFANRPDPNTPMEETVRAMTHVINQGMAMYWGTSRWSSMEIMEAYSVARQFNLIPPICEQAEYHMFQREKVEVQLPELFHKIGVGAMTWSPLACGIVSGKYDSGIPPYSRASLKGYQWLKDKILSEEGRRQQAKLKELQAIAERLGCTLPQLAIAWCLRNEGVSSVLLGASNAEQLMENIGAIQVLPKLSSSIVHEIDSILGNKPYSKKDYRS

[6] = target: Voltage-gated potassium channel subunit beta-2 (Rattus norvegicus) (UniProt P62483); assay: KvBeta positive modulators, primary screen, biochemical, NADPH fluorescence (AID 623;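 active means NADPH fluorescence slope more negative than the mean of all samples by about 3 SD, 99.7% confidence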;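 further: fluorescence intensity change per second fitted from 20 to 320 s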); conditions: Recombinant KvBeta, NADPH fluorescence decrease slope, 10 min; at 10 µM; stronger effect = lower value
[7] = target: Muscarinic acetylcholine receptor M4 (Homo sapiens) (UniProt P08173); assay: compounds altering M4/GIRK thallium flux, either direction, primary screen, M4 allosteric agonist project, cell-based, HEK293 M4/GIRK, BTC-AM (AID 625); conditions: at 10 µM, actives lie on both sides;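 further: thallium influx through GIRK channels coupled to M4 in HEK293 cells with BTC-AM dye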
Sequence of Muscarinic acetylcholine receptor M4 (Homo sapiens) (P08173 whole entry, looked up): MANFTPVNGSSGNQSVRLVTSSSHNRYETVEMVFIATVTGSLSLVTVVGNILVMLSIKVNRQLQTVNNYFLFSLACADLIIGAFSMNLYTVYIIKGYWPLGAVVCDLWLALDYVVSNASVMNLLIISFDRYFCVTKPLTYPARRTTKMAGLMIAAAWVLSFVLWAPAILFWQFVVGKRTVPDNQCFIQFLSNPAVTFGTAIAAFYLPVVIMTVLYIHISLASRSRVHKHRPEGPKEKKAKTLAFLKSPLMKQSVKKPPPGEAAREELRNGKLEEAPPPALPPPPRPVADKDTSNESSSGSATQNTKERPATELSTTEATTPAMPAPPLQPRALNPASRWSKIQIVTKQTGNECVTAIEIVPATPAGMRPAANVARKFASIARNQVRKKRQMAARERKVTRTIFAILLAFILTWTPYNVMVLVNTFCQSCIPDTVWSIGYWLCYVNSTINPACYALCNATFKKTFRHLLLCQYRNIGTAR
How it was run: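 assay system = HEK293 cells with M4 receptor and GIRK channels | medium = pH 7.3 thallium assay buffer | doses = 10 µM final, single point | timing = cells overnight at 37 °C, BTC-AM loading 1 h, reads 2 min total | signal = BTC-AM fluorescence, 1 Hz kinetic reads | read-out = post-addition slope, 15–24 s, of baseline-normalized fluorescence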

[8] = inhibitors of larval lipid processing in zebrafish, primary screen, whole organism, PED6 fluorescence, gall bladder and intestine (AID 686;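 active means a full or partial loss of lipid-probe fluorescence in the fish gall bladder, intestine or both, judged by eye; inactive means no fluorescence loss, or compound toxic to the fish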;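 further: larvae 5 to 7 days old with five fish per well; signal comes from phospholipase A2 cleavage of quenched PED6 carried via bile; overnight exposure to compound and PED6 before scoring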); conditions: Zebrafish larvae PED6 lipid processing, fluorescence scoring; screened at 20 µM (by protocol)
How it was run: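 Also added: quenched phospholipase substrate PED6, 100 nM final, ingested by larvae; System: zebrafish larvae, 5-7 d; Quantity: 5 larvae per well; Compound: 20 µM single dose; Schedule: overnight compound and PED6 incubation; Read-out: visual per-well fluorescence inhibition score; Measured by: By-eye fluorescence microscopy; Medium: E3.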

[9] = inhibitors of Chlamydomonas gravitaxis, primary screen, whole organism, Chlamydomonas reinhardtii, WT vs cilia-less mutant, absorbance, 96-well (AID 463189;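 active means inhibition at or above 50% relative to wild type and mutant plate controls; inactive means inhibition below 50%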;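 further: 0% = wild type cc124 cells in DMSO and 100% = ciliumless bld1 mutant cells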); conditions: OD600 absorbance, 2 days, at 10 µM, stronger effect = higher value
[10] = measured here: cell density z-score
[11] = measured here: nuclear c-Myc green intensity z-score
[12] = measured here: nuclear pErk red intensity z-score, stronger effect = higher value

Row | SMILES | cell count [1] | inhibition [1] | inhibition [2] | nuclei count [2] [%] | z-score [3, 10] | z-score [3, 11] | z-score [3, 12] | inhibition [4] | fluorescence slope [5] | NADPH fluorescence slope [6] | fluorescence slope [7] | outcome [8] | inhibition [9]
1 | CCOc1ccc(-c2nc(C#N)c(NCC(C)C)o2)cc1 | 402 | -4% (inactive) | -45.5% (inactive) | 159 | -1.19 | -0.813 | 2.25 | -2.69% (inactive) | -0.474 (inactive) | -8e-05 (inactive) | 0.00573 (inactive) | inactive | -4.03% (inactive)
2 | O=C(NCCc1ccccc1)/C(=N\O)c1ccccc1 | 555 | -5.6% (inactive) | 19.1% (inactive) | 182 | 1.61 | -1.77 | -0.308 | 13.9% (inactive) | -0.404 (inactive) | -8.5e-06 (inactive) | 0.00486 (inactive) | inactive | 2.81% (inactive)
3 | CCOC(=O)CNC(=O)CNC(=O)c1ccc(OC)cc1 | 394 | -0.5% (inactive) | 6.4% (inactive) | 82.7 | 0.162 | 0.31 | 1.25 | 17.4% (inactive) | -0.447 (inactive) | -5.5e-05 (inactive) | 0.0051 (inactive) | inactive | 23.5% (inactive)
4 | CCN(CC)C(=O)COn1c(SCC(=O)N(CC)CC)nc2ccccc2c1=O | 714 | 1% (inactive) | 10.1% (inactive) | 161 | -0.154 | -0.248 | 0.329 | -1.12% (inactive) | -0.42 (inactive) | -4.1e-05 (inactive) | 0.00498 (inactive) | inactive | -1.16% (inactive)
5 | CC(NC(=O)OCc1ccccc1)C(=O)OCN1C(=O)c2ccccc2C1=O (stereo unspecified) | 519 | -9.1% (inactive) | -64.3% (inactive) | 130 | 0.544 | -1.4 | 0.638 | -3.97% (inactive) | -0.391 (inactive) | -4.8e-06 (inactive) | 0.00711 (inactive) | inactive | 28% (inactive)
6 | O=c1[nH]c2sc3c(c2c(=O)n1Cc1ccccc1)CCC3 | 602 | -2.5% (inactive) | -99.8% (inactive) | 146 | 0.896 | 0.335 | -0.051 | 9.07% (inactive) | -0.453 (inactive) | -0.000103 (inactive) | 0.00552 (inactive) | inactive | -9.09% (inactive)
7 | Clc1ccc(COc2ccccn2)c(Cl)c1 | 600 | 2.8% (inactive) | -15.4% (inactive) | 138 | 0.311 | -1.08 | -1.17 | 23.8% (inactive) | -0.387 (inactive) | -4.6e-05 (inactive) | 0.00573 (inactive) | inactive | -0.499% (inactive)
8 | c1ccc(-n2ncc3c(N4CCCC4)ncnc32)cc1 | 589 | -7% (inactive) | 12.6% (inactive) | 188 | 0.427 | 1.25 | -0.224 | 7.42% (inactive) | -0.378 (inactive) | -3.1e-05 (inactive) | 0.00634 (inactive) | inactive | 15.7% (inactive)
9 | CC(C)Cc1nc(N2CCOCC2)c(C#N)c2c1COC(C)(C)C2 | 584 | -7% (inactive) | -84.6% (inactive) | 146 | -0.646 | 0.861 | 0.329 | -2.09% (inactive) | -0.405 (inactive) | -3.3e-05 (inactive) | 0.00418 (inactive) | inactive | 3.97% (inactive)
10 | O=C(NCCN1CCCCC1)/C(=N\O)c1ccccc1 | 515 | -13% (inactive) | 18.4% (inactive) | 155 | 1.4 | 0.164 | -0.171 | 23.8% (inactive) | -0.4 (inactive) | -3.3e-05 (inactive) | 0.00408 (inactive) | inactive | 2.85% (inactive)
11 | CCc1nc2n[nH]c(N)c2c2c1CSC(C)(C)C2 | 644 | -0.8% (inactive) | -44.1% (inactive) | 168 | -1.43 | 0.647 | 2.27 | -15% (inactive) | -0.458 (inactive) | -5.1e-05 (inactive) | 0.00446 (inactive) | inactive | 12.1% (inactive)
12 | CC(C(=O)N(C)C)N(C#N)c1nc(N(C)C)nc(N(C)C)n1 (stereo unspecified) | 606 | 7.4% (inactive) | 7.8% (inactive) | 80.9 | -1.86 | 1.62 | 0.8 | 7.21% (inactive) | -0.506 (inactive) | -5.1e-05 (inactive) | 0.00543 (inactive) | inactive | 26.6% (inactive)
13 | Cc1cc(=O)oc(C)c1C(=O)NCCc1ccccc1 | 661 | 9.3% (inactive) | -1% (inactive) | 109 | -0.903 | 1.05 | 0.63 | 5.35% (inactive) | -0.433 (inactive) | -4.2e-05 (inactive) | 0.00484 (inactive) | inactive | -7.3% (inactive)
14 | COc1cccc(C(=O)OC2CCCN(C)C2)c1 (stereo unspecified) | 524 | 1.2% (inactive) | -39.2% (inactive) | 141 | 0.452 | 1.21 | 0.0712 | 9.42% (inactive) | -0.457 (inactive) | -8.4e-05 (inactive) | 0.00427 (inactive) | inactive | 0.435% (inactive)
15 | Cc1cc(NC(CC(C)C)C(=O)O)nc(Cc2ccccc2)n1 (stereo unspecified) | 372 | -2.8% (inactive) | -117% (inactive) | 188 | -0.0865 | -1.02 | 0.665 | 5.42% (inactive) | -0.47 (inactive) | -0.000155 (inactive) | 0.00469 (inactive) | inactive | 0.592% (inactive)
16 | c1ccc(-n2c(Cc3cccnc3)nc3cnccc32)cc1 | 581 | -2.4% (inactive) | 48.6% (inactive) | 107 | -0.422 | -1.1 | -1.28 | -6.48% (inactive) | -0.468 (inactive) | -5.8e-05 (inactive) | 0.00562 (inactive) | inactive | 1.93% (inactive)
17 | N#Cc1c(N)n(CCOC(=O)c2ccc(Cl)cc2)c2nc3ccccc3nc12 | 617 | 22.7% (active) | -33.2% (inactive) | 95 | -0.315 | -0.666 | -0.586 | -2.47% (inactive) | -0.278 (inactive) | -7.1e-06 (inactive) | 0.00595 (inactive) | inactive | -2.92% (inactive)
18 | CCC(CC)n1[nH]c(=O)cc1N | 392 | -15.4% (inactive) | -166% (inactive) | 144 | 2 | -1.52 | -0.418 | 7.73% (inactive) | -0.46 (inactive) | -9.4e-05 (inactive) | 0.0051 (inactive) | inactive | 7.67% (inactive)
19 | O=C(Nc1ccc(N2CCN(C(=O)c3ccccc3)CC2)c(Cl)c1)c1ccc(Br)o1 | 435 | -6.8% (inactive) | -72.9% (inactive) | 143 | -0.73 | 0.543 | -0.883 | -7.28% (inactive) | -0.431 (inactive) | -2.9e-05 (inactive) | 0.00435 (inactive) | inactive | 117% (active)
20 | COc1ccccc1C(=O)NCC(=O)n1nc(C)cc1C | 542 | -13.5% (inactive) | -24% (inactive) | 146 | 0.666 | 0.744 | -0.112 | 19.8% (inactive) | -0.331 (inactive) | -5.1e-05 (inactive) | 0.0067 (inactive) | inactive | -1.54% (inactive)
21 | CSc1nc(N)nc(SCC(=O)C23CC4CC(CC(C4)C2)C3)c1C#N | 491 | 2.8% (inactive) | -70.2% (inactive) | 94.4 | -0.797 | 0.314 | -0.79 | 15.9% (inactive) | -0.334 (inactive) | -1.7e-05 (inactive) | 0.00876 (inactive) | inactive | 35.9% (inactive)
22 | Cc1ccc(S(=O)(=O)/C(C#N)=C/c2c(N3CCN(C)CC3)nc3ccccn3c2=O)cc1 | 484 | 6.4% (inactive) | -211% (inactive) | 173 | 0.277 | -0.883 | 0.543 | 1.04% (inactive) | -0.454 (inactive) | -5.5e-05 (inactive) | 0.0048 (inactive) | inactive | -9.76% (inactive)
23 | O=c1c2c3c(sc2nc2n1CCCS2)CCCC3 | 612 | -6.1% (inactive) | -125% (inactive) | 162 | -0.979 | -0.423 | 0.7 | -7.67% (inactive) | -0.477 (inactive) | -9.8e-05 (inactive) | 0.00442 (inactive) | inactive | 73.3% (active)
24 | CN1CCN(Cc2c(O)c(Cl)cc3c(-c4ccccc4)cc(=O)oc23)CC1 | 601 | -8.3% (inactive) | -38.4% (inactive) | 108 | -0.109 | -0.251 | -0.155 | 2.46% (inactive) | -0.232 (inactive) | -2.2e-05 (inactive) | 0.00592 (inactive) | inactive | 10.5% (inactive)
25 | O=C(NCc1ccccn1)c1ccc(=O)oc1 | 758 | 8.2% (inactive) | -1.5% (inactive) | 151 | 0.015 | 0.178 | -0.703 | -3.95% (inactive) | -0.48 (inactive) | -4.4e-05 (inactive) | 0.00585 (inactive) | inactive | 17.3% (inactive)
26 | CCCSc1nnc(NC(=O)Nc2ccccc2)s1 | 655 | -20.6% (inactive) | -53.8% (inactive) | 184 | 0.599 | -1.15 | -0.322 | 5.35% (inactive) | -0.484 (inactive) | -5.4e-05 (inactive) | 0.00763 (inactive) | inactive | -6.45% (inactive)
27 | CCCCCCOc1ccc(C(=O)n2cnc(N)n2)cc1 | 664 | -4.5% (inactive) | -26.7% (inactive) | 174 | 0.344 | 0.534 | -0.706 | -5.95% (inactive) | -0.508 (inactive) | -7.5e-05 (inactive) | 0.00638 (inactive) | inactive | 0.29% (inactive)
